Laboratory results taken from ChEMBL document CHEMBL1125374, “Novel anticancer prodrugs of butyric acid. 2” (J Med Chem, 1992).

Experiments:
HL-60 = assay: Concentration required for 50% proliferation inhibition of human promyelocytic HL-60 cell line; format: functional, cell-based
How it was run: (§1)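 Cells grown in RPMI with 10% fetal calf serum and 2 mM glutamine at 37 °C, 5% CO2. HL-60 (human promyelocytic) and WEHI (murine myelomonocytic) cells exposed to a titration of compound for 24 h. [3H]thymidine pulsed at 1 µCi/well during the last 14 h. Acid-insoluble counts collected on glass-fibre filters. IC50 taken from percent incorporation vs log concentration. At least two independent experiments.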

B16-F10 [1] = assay: Effect on metastases of B16F10.9 melanoma cells (intravenously injected) in C57BL/6 mice was observed after administration of 100 mg/kg dose; conditions: route intraperitoneal
[2] = Lethal dose was determined; format: toxicity; conditions: mouse
How it was run: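 Acute toxicity in male and female BALB/c mice (3 experiments) and C57Bl mice (2 experiments), 6-8 weeks old, weighing 20 ± 0.5 g, in groups of 10. Each mouse got a single injection of 0.125-2.5 g/kg in propylene glycol, and LD50 was taken from mortality.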

B16-F10 [3] = assay: Effect on metastases of B16F10.9 melanoma cells (intravenously injected) was observed after administration of 50 mg/kg dose; conditions: route intraperitoneal
B16-F10 [4] = assay: Effect on metastases of B16F10.9 melanoma cells (intravenously inoculated) in C57BL/6 mice was observed after administration of 12.5 mg/kg dose; conditions: route intravenous
B16-F10 [5] = assay: Effect on metastases of B16F10.9 melanoma cells (intravenously injected) in C57BL/6 mice was observed after administration of 25 mg/kg dose; conditions: route intraperitoneal
B16-F10 [6] = assay: Inhibitory activity on growth of B16F10.9 melanoma cell line; format: functional, cell-based; conditions: Mus musculus
How it was run: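 B16F10.9 melanoma cells (4 x 10^4) seeded in 35-mm dishes in RPMI/10% FCS at 37 °C, 5% CO2. Compound added 6 h after seeding. On day 4 cells detached in PBS with 1 mM EDTA and counted electronically. IC50 read from viable cell number vs log concentration.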

B16-F10 [7] = assay: Effect on appearance of B16F10.9 colonies in semisolid agar; format: functional, cell-based; conditions: Mus musculus
How it was run: (§2)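 B16F10.9 cells (10^3) plated in the upper layer of a 0.6 mL RPMI soft-agar bilayer. Lower layer: conditioned medium 40, FCS 10, horse serum 15, agar 0.5 (% v/v). Upper layer: FCS 20, horse serum 20, agar 0.36. Compound added to the upper layer. Aggregates of more than 20 cells scored as colonies by inverted microscope after 7 days.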

WEHI = assay: Concentration required for 50% proliferation inhibition of myelomonocytic WEHI cell line; format: functional, cell-based; conditions: Mus musculus; how it was run: as §1
B16-F10 [8] = assay: Effect on metastases of B16F10.9 melanoma cells (intravenously injected) in C57BL/6 mice was observed after administration of 25 mg/kg dose; conditions: route intraperitoneal; remark: listed apart in the source
B16-F10 [9] = assay: Effect on metastases of B16F10.9 melanoma cells (intravenously injected) in C57BL/6 mice was observed after administration of 100 mg/kg dose; conditions: route intraperitoneal; remark: listed apart in the source
B16-F10 [10] = assay: Effect on metastases of B16F10.9 melanoma cells (intravenously injected) in C57BL/6 mice was observed after administration of 12.5 mg/kg; conditions: route intraperitoneal
B16-F10 [11] = assay: Effect on metastases of B16F10.9 melanoma cells (intraperitoneally implanted) in B6C3F1/OLAC/HSD mice was observed after administration of 50 mg/kg dose; format: functional, Mus musculus; conditions: route intraperitoneal
B16-F10 [12] = assay: Effect on appearance of B16F10.9 colonies in semisolid agar at 1 mM; format: functional, Mus musculus; how it was run: as §2

Compound | IC50 (HL-60) [µM] | Lung weight (B16-F10 [1]) [g] | LD50 [2] [mg/kg] | Lung weight (B16-F10 [3]) [g] | Lung weight (B16-F10 [4]) [g] | No. of lung lesions (B16-F10 [5]) | IC50 (B16-F10 [6]) [µM] | IC50 (B16-F10 [7]) [µM] | IC50 (WEHI) [µM] | Lung weight (B16-F10 [8]) [g] | No. of lung lesions (B16-F10 [9]) | No. of lung lesions (B16-F10 [10]) | No. of lung lesions (B16-F10 [11]) | Decrease (B16-F10 [12]) [%]
CCCC(=O)OCOC(=O)C(C)(C)C [AN-9] | 49.5 | 0.269 | 1360 | 0.0929 | 0.1571 | 72.38 | 82 | 60 | 75 | 0.135 | 140 | 97.89 | 66.6 | –
CCCC(=O)O [BUTYRIC ACID] | 1520 | – | – | – | – | – | 933 | – | 850 | – | – | – | – | 22
O=P1(N(CCCl)CCCl)NCCCO1 (stereo not drawn) [CYCLOPHOSPHAMIDE ANHYDROUS] | – | – | – | – | – | – | – | – | – | – | – | – | 56.38 | –
